{"source": "ChEMBL document CHEMBL3797067", "about": "“Part 3: Notch-sparing γ-secretase inhibitors: SAR studies of 2-substituted aminopyridopyrimidinones” (Bioorg Med Chem Lett, 2016)", "key": {"[1]": {"biological_target": "T1, Gamma-secretase (Homo sapiens) (UniProt Q96BI3+Q9NZ42+Q8WW43+P49768+Q92542+P49810)", "assay": "Inhibition of human gamma-secretase assessed as inhibition of amyloid beta 40 production using recombinant APP C100FLAG as substrate at 100 uM after 4 hrs by ELISA relative to control", "assay_type": "protein-complex assay", "how_it_was_run": "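Purified human γ-secretase complex incubated with recombinant C100 FLAG substrate in 0.2% CHAPSO/HEPES, pH 7.5. Compound added from DMSO stock to a final 100 μM with 1% final DMSO. Reaction run 4 h at 37°C and stopped with 0.5% SDS. Aβ40 quantified by specific ELISA and expressed as percent inhibition versus DMSO control.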"}, "[2]": {"biological_target": "T1, Gamma-secretase (Homo sapiens)", "assay": "Inhibition of human gamma-secretase assessed as inhibition of notch1 processing at 100 uM using N100Flag as substrate by western blot analysis", "assay_type": "protein-complex assay"}, "[3]": {"biological_target": "T1, Gamma-secretase (Homo sapiens)", "assay": "Inhibition of gamma-secretase (unknown origin) assessed as inhibition of amyloid beta 42 production at 100 uM by cell-based assay"}, "[4]": {"assay": "Lipophilicity, logD of the compound", "assay_type": "physicochemical", "details": "octanol/water"}, "[5]": {"assay": "Protein binding in human plasma", "assay_type": "ADME, cell-free", "details": "read-out: PPB (converted)"}, "[6]": {"assay": "Permeability of the compound from apical to basolateral side", "assay_type": "ADME", "details": "not told; read-out: permeability"}, "[7]": {"assay": "Metabolic stability of the compound in human liver microsomes assessed as parent compound remaining after 60 mins", "assay_type": "ADME", "details": "read-out: Stability"}, "[8]": {"assay": "Metabolic stability of the compound in rat liver microsomes assessed as parent compound remaining after 60 mins", "assay_type": "ADME", "details": "read-out: Stability"}, "[9]": {"biological_target": "Gamma-secretase", "assay": "Inhibition of gamma-secretase (unknown origin) assessed as inhibition of amyloid beta 42 production by cell-based assay", "set-up": "species or system Homo sapiens"}}, "note": "Active and inactive are the calls of the source. No cut-off for these calls is given here."}
{"molecule": "Cn1c(=O)c(-c2c(Cl)cccc2Cl)cc2cnc(N3CCN(c4ccccn4)CC3)nc21", "values": [{"measurement": "inhibition", "setting": "[1]", "result": 0, "unit": "%"}]}
{"molecule": "CC(C)Nc1ncc2cc(-c3c(Cl)cccc3Cl)c(=O)n(C)c2n1", "values": [{"measurement": "inhibition", "setting": "[1]", "result": 0, "unit": "%"}, {"measurement": "inhibition", "setting": "[2]", "result": "inactive"}]}
{"molecule": "Cn1c(=O)c(-c2ccccc2)cc2cnc(N3CCN(c4ccc(F)cc4)CC3)nc21", "values": [{"measurement": "inhibition", "setting": "[1]", "result": 14, "unit": "%"}, {"measurement": "inhibition", "setting": "[2]", "result": "Active"}]}
{"molecule": "Cn1c(=O)c(-c2c(Cl)cccc2Cl)cc2cnc(N3CCN(Oc4cccnc4)CC3)nc21", "values": [{"measurement": "inhibition", "setting": "[1]", "result": 0, "unit": "%"}, {"measurement": "inhibition", "setting": "[3]", "result": 0, "unit": "%"}]}
{"molecule": "CCCCCCNc1ncc2cc(-c3c(Cl)cccc3Cl)c(=O)n(C)c2n1", "values": [{"measurement": "inhibition", "setting": "[1]", "result": 53, "unit": "%"}, {"measurement": "inhibition", "setting": "[2]", "result": "Active"}]}
{"molecule": "Cn1c(=O)c(-c2c(Cl)cccc2Cl)cc2cnc(NCc3ccccn3)nc21", "values": [{"measurement": "inhibition", "setting": "[1]", "result": 59, "unit": "%"}, {"measurement": "inhibition", "setting": "[2]", "result": "inactive"}]}
{"molecule": "CN1CCN(c2ncc3cc(-c4c(Cl)cccc4Cl)c(=O)n(C)c3n2)CC1", "values": [{"measurement": "inhibition", "setting": "[1]", "result": 0, "unit": "%"}, {"measurement": "inhibition", "setting": "[2]", "result": "inactive"}, {"measurement": "inhibition", "setting": "[3]", "result": 7, "unit": "%"}]}
{"molecule": "Cn1c(=O)c(-c2ccc(Cl)cc2)cc2cnc(N3CCN(c4ccc(F)cc4)CC3)nc21", "values": [{"measurement": "inhibition", "setting": "[1]", "result": 0, "unit": "%"}]}
{"molecule": "CSc1cccc(Nc2ncc3cc(-c4c(Cl)cccc4Cl)c(=O)n(C)c3n2)c1", "values": [{"measurement": "inhibition", "setting": "[1]", "result": 0, "unit": "%"}, {"measurement": "inhibition", "setting": "[2]", "result": "inactive"}]}
{"molecule": "Cn1c(=O)c(-c2ccc(C(C)(C)C)cc2)cc2cnc(N3CCN(c4ccc(F)cc4)CC3)nc21", "values": [{"measurement": "inhibition", "setting": "[1]", "result": 2, "unit": "%"}]}
{"molecule": "Cn1c(=O)c(-c2c(F)cccc2F)cc2cnc(N3CCN(c4ccc(F)cc4)CC3)nc21", "values": [{"measurement": "inhibition", "setting": "[1]", "result": 20, "unit": "%"}, {"measurement": "inhibition", "setting": "[2]", "result": "Active"}]}
{"molecule": "Cn1c(=O)c(-c2c(Cl)cccc2Cl)cc2cnc(NCc3ccccc3)nc21", "values": [{"measurement": "inhibition", "setting": "[1]", "result": 0, "unit": "%"}]}
{"molecule": "Cn1c(=O)c(-c2c(Cl)cccc2Cl)cc2cnc(N3CCN(c4ncccn4)CC3)nc21", "values": [{"measurement": "inhibition", "setting": "[1]", "result": 0, "unit": "%"}]}
{"molecule": "Cn1c(=O)c(-c2c(Cl)cccc2Cl)cc2cnc(Nc3ccc(C(F)(F)F)cc3)nc21", "values": [{"measurement": "inhibition", "setting": "[1]", "result": 12, "unit": "%"}]}
{"molecule": "Cn1c(=O)c(-c2c(Cl)cccc2Cl)cc2cnc(N3CCN(c4ccc(F)cc4)CC3)nc21", "values": [{"measurement": "inhibition", "setting": "[1]", "result": 68, "unit": "%"}, {"measurement": "inhibition", "setting": "[2]", "result": "inactive"}, {"measurement": "logD", "setting": "[4]", "result": "> 4"}, {"measurement": "fraction unbound", "setting": "[5]", "result": 0.011}, {"measurement": "Papp A→B", "setting": "[6]", "result": 0.1, "unit": "×10⁻⁶ cm/s"}, {"measurement": "remaining at 1 h", "setting": "[7]", "result": 74, "unit": "%"}, {"measurement": "remaining at 1 h", "setting": "[8]", "result": 72, "unit": "%"}, {"measurement": "IC50", "setting": "[9]", "result": 2.7, "unit": "µM"}]}
{"molecule": "CC(C)N(Cc1ccccc1)c1ncc2cc(-c3c(Cl)cccc3Cl)c(=O)n(C)c2n1", "values": [{"measurement": "inhibition", "setting": "[1]", "result": 90, "unit": "%"}, {"measurement": "inhibition", "setting": "[2]", "result": "inactive"}, {"measurement": "logD", "setting": "[4]", "result": "> 4"}, {"measurement": "fraction unbound", "setting": "[5]", "result": 0.057}, {"measurement": "Papp A→B", "setting": "[6]", "result": 2.3, "unit": "×10⁻⁶ cm/s"}, {"measurement": "remaining at 1 h", "setting": "[7]", "result": 72, "unit": "%"}, {"measurement": "remaining at 1 h", "setting": "[8]", "result": 4, "unit": "%"}]}
{"molecule": "Cn1c(=O)c(-c2c(Cl)cccc2Cl)cc2cnc(Nc3ccccc3)nc21", "values": [{"measurement": "inhibition", "setting": "[1]", "result": 26, "unit": "%"}]}
{"molecule": "CSc1ccc(Nc2ncc3cc(-c4c(Cl)cccc4Cl)c(=O)n(C)c3n2)cc1", "values": [{"measurement": "inhibition", "setting": "[1]", "result": 47, "unit": "%"}, {"measurement": "inhibition", "setting": "[2]", "result": "inactive"}, {"measurement": "IC50", "setting": "[9]", "result": 26, "unit": "µM"}]}
{"molecule": "CC(C)N(Cc1cc(F)cc(F)c1)c1ncc2cc(-c3c(Cl)cccc3Cl)c(=O)n(C)c2n1", "values": [{"measurement": "inhibition", "setting": "[1]", "result": 73, "unit": "%"}, {"measurement": "inhibition", "setting": "[2]", "result": "Active"}]}
{"molecule": "CN(CCc1ccccc1)c1ncc2cc(-c3c(Cl)cccc3Cl)c(=O)n(C)c2n1", "values": [{"measurement": "inhibition", "setting": "[1]", "result": 48, "unit": "%"}, {"measurement": "inhibition", "setting": "[2]", "result": "inactive"}]}
{"molecule": "CC(C)N(Cc1ccc(Cl)c(Cl)c1)c1ncc2cc(-c3c(Cl)cccc3Cl)c(=O)n(C)c2n1", "values": [{"measurement": "inhibition", "setting": "[1]", "result": 50, "unit": "%"}, {"measurement": "inhibition", "setting": "[2]", "result": "inactive"}]}
{"molecule": "Cn1c(=O)ccc2cnc(N3CCN(c4ccc(F)cc4)CC3)nc21", "values": [{"measurement": "inhibition", "setting": "[1]", "result": 0, "unit": "%"}]}
{"molecule": "COc1ccc(Nc2ncc3cc(-c4c(Cl)cccc4Cl)c(=O)n(C)c3n2)cc1", "values": [{"measurement": "inhibition", "setting": "[1]", "result": 47, "unit": "%"}, {"measurement": "inhibition", "setting": "[2]", "result": "inactive"}]}
{"molecule": "Cn1c(=O)c(-c2c(Cl)cccc2Cl)cc2cnc(N3CCN(CC4CCCO4)CC3)nc21", "note": "(configuration not stated)", "values": [{"measurement": "inhibition", "setting": "[1]", "result": 0, "unit": "%"}]}
